Source: PubChem (The Scripps Research Institute Molecular Screening Center)
Only some compounds are listed: those with a hit (about 2.3% of all), similar ones and a draw of the others.
V1R ag counter = agonists of human V1a receptor, primary screen, counter-screen for OXTR agonist project, fluorescence, CHO-V1R cells; Vasopressin V1a receptor (Homo sapiens), P37288; Fluo-8 calcium fluorescence, agonist mode; 0% DMSO, 100% 3 nM vasopressin; activation, % at 3 µM; 320,000 tested, 0.25% active;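 active = activation above the mean activation of all tested compounds plus 3 SD, per screening run, cut at about 20% in these data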;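 note: signal is peak over basal fluorescence ratio across a 100 second FLIPR read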
Target sequence (P37288 whole entry, looked up): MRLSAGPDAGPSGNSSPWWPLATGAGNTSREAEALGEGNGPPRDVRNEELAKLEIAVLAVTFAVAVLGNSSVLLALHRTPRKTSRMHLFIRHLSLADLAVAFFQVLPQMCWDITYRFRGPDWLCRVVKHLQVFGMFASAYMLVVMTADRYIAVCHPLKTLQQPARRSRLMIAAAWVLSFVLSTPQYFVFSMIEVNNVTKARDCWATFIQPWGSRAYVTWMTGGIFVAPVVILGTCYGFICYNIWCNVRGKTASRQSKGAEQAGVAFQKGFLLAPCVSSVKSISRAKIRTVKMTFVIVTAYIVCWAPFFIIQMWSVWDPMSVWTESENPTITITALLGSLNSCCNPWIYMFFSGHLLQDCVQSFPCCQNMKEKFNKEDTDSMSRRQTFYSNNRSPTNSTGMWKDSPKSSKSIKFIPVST
TAAR1 agonist = human TAAR1 agonists, primary screen, Fluo-8 calcium fluorescence, CHO RD-HGA16 cells. Trace amine-associated receptor 1 (Homo sapiens), Q96RJ0. vehicle wells 0%, saturating PEA agonist 100%. activation, % at 3 µM. 360,000 tested, 0.99% active. AID 624467, 2012;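 active = activation above the mean activation of all test compounds in the run plus 3 SD, cut at about 38% in these data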
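System: CHO-derived RD-HGA16 cells with stable Gα16 and human TAAR1. Times: 17-24 h plating, Fluo-8 75 min 37 °C, 30 min RT. Measured by: calcium-sensitive Fluo-8 signal, excitation 470-495, emission 515-575 nm. Read-out basis: % activation relative to PEA EC100 response. Control set: DMSO and PEA EC100. Repeats: no replicates (n 1).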
OXTR potentiate = human OXTR potentiators, primary screen, fluorescence, CHO-OTR cells, Fluo-8 calcium; activation, % at 3 µM; Fluo-8 calcium fluorescence, potentiator mode; 0% = oxytocin EC15, 100% = EC100; AID 2445, 2010; 320,000 tested, 0.061% active; Oxytocin receptor (Homo sapiens), P30559;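 active = activation above that plate's cutoff, the mean activation of tested compounds plus 3 SD, cut at about 6.6% in these data, passing the limit was not always enough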;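 note: 100% uses oxytocin at 75 nM as the full agonist control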
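Material: CHO-OTR cells, human receptor; compound dosing: single dose, 3.0 µM nominal final compound concentration; schedule: 6 min compound pre-incubation at room temperature, 100 s kinetic read; measured by: kinetic Fluo-8 calcium fluorescence; read-out basis: % activation vs EC15 and EC100 oxytocin; controls: EC15 oxytocin alone as 0%, 75 nM oxytocin as 100%; replicates: singlicate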
OXTR ag = human OXTR agonists, primary screen, fluorescence, CHO-OTR cells, Fluo-8 calcium; Oxytocin receptor (Homo sapiens), P30559; Fluo-8 calcium fluorescence; normalized: DMSO 0%, oxytocin 100%; activation, % at 3 µM; 320,000 tested, 0.32% active; AID 2435, 2010;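 active = activation above the mean of all tested compounds plus 3 SD, cutoff set per screening run, cut at about 20% in these data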;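 note: peak over basal fluorescence ratio from a 100 s FLIPR kinetic read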
TAAR1 antagonist = human TAAR1 antagonists, primary screen, Fluo-8 calcium fluorescence, CHO RD-HGA16 cells; Trace amine-associated receptor 1 (Homo sapiens), Q96RJ0; antagonist; inhibition, % at 3 µM; 360,000 tested, 1.5% active;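 active = inhibition above a per-plate cutoff, the mean inhibition of test compounds on that plate plus 3 SD, cut at about 49% in these data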;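 note: 0% = DMSO plus EC80 beta-PEA response and 100% = DMSO alone without agonist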
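Test system: CHO RD-HGA16 cells bearing hTAAR1 | Reagent: β-PEA, EC80 | Compound dosing: 3 µM, single point | Schedule: Dye loading 75 min at 37 °C, then 30 min room temperature | Signal: Calcium fluorescence with Fluo-8 | Evaluation: Percent inhibition of PEA-evoked calcium signal, max/basal emission ratio | Control set: DMSO-only wells and EC80 β-PEA-stimulated wells | Repeats: Singlicate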
* = called active by the depositor; . = no result given.

SMILES	V1R ag counter	TAAR1 agonist	OXTR potentiate	OXTR ag	TAAR1 antagonist
CCOc1ccc(CN2CCN(Cc3cc4ccccc4[nH]3)CC2CCO)cc1 (stereo not drawn)	.	42*	.	.	38
Cc1ccc(Cl)cc1N1CCN(C(=O)c2cc3c(=O)[nH]c4ccccc4c3n2C)CC1	9	19	-13	14	51*
Cc1ccc(/C=N/NC(=O)c2nnn(-c3nonc3N)c2C(C)C)o1	1	38*	-10	2	3
COc1cccc(/C=N/n2c(-c3ccco3)nc3ccccc3c2=O)c1	-1	14	-9	-2	49*
CCOC(=O)NCc1ccc(S(=O)(=O)Nc2ccc(C)cc2)cc1	10	44*	-20	14	-1
CCOC(=O)c1cc(C(=O)OCC)c(=O)[nH]c1SCc1ccccc1	2	41*	-17	-2	-27
CCOc1ccc(S(=O)(=O)N2CCCCC2)cc1NC(=O)CN1C(=O)NC(CC)(c2ccccc2)C1=O (stereo not drawn)	1	2	-7	1	17
CCc1nc2c(OCc3ccc4c(c3)OCO4)cccn2c1N(C=O)Cc1ccc(OC)cc1	.	-2	.	.	-25
COc1ccc(NC(=O)COC(=O)CCCC2=NS(=O)(=O)c3ccccc3N2)cc1	1	39*	-3	0	-16
N#C/C(=C/c1ccc(N2CCCCCC2)o1)c1cccc(F)c1	1	9	-4	3	17
CC(=O)c1cccc(NC(=O)CSc2ccc(-c3sc(C)nc3C)nn2)c1	6	6	-10	2	20
CCN(CC)S(=O)(=O)c1ccc(N2CCOCC2)c(NC(=O)c2cccc3ccccc23)c1	7	12	-11	5	40
COc1ccc(C2C(C(=O)c3cccs3)=C(O)C(=O)N2c2nnc(C)s2)cc1OC (stereo not drawn)	1	.	2	2	.
CCc1nnc(N/N=C/c2cc(Br)c(O)cc2O)n1N	0	7	4	1	-15
CC(=O)C1=C(C)NC(SCC(=O)c2ccc(F)cc2)=C(C#N)C1c1ccco1 (stereo not drawn)	2	8	-8	4	51*
COC(=O)[C@]12CCCCC=C1N(Cc1ccc3c(c1)OCO3)C(=O)[C@H](CC(=O)N1CCCCC1)C2	.	12	.	.	52*
NC(=O)c1ccc(NC(=O)COC(=O)CCC2CCCCC2)cc1	4	8	-4	4	-2
Cc1ccc(-c2c(C#N)c(N)n(-c3ccc(C)cc3)c(=O)c2C#N)cc1	9	5	-11	10	10
CCn1cc(C(=O)N(C)c2ccccc2F)c2cc(OC)c(OC)cc2c1=O	0	4	-19	-1	-2
COc1ccc2c(COC(=O)c3cccc(S(=O)(=O)NCC(C)C)c3)cc(=O)oc2c1	7	10	-28	7	65*
O=C(Nc1ccccc1)Nc1ccc(-n2ccc(C(F)(F)F)n2)cc1	9	12	-17	5	58*
CN(C(=O)c1ccc(NC(=O)Cc2ccc(NC(=O)C3CCCN(S(=O)(=O)c4cccc([N+](=O)[O-])c4)C3)cc2)cc1)C1CCCC1 (stereo not drawn)	.	2	.	.	-14
O=c1[nH]ncc(N/N=C\c2ccncc2)c1Cl	1	16	-9	0	-8
CCCCn1c(N)c(Br)c(=O)[nH]c1=O	1	1	-16	0	-24
COc1ccc(-c2cc(C(=O)N(C)CCc3ccc(OC)c(OC)c3)c3ccccc3n2)cc1	.	12	.	.	49*
SMILES	V1R ag counter	TAAR1 agonist	OXTR potentiate	OXTR ag	TAAR1 antagonist
CCOC(=O)C1CCCN(C(=O)Cc2c(C(=O)O)[nH]c3ccccc23)C1 (stereo not drawn)	0	39*	-2	1	32
COC(=O)c1cc2c(c3c4cc(F)ccc4n(S(=O)(=O)c4ccccc4)c13)C(=O)N(Cc1ccc(N(C)C)cc1)C2	.	0	.	.	-3
Cc1cccc(OCC(=O)Nc2ccc(N3CCN(C(=O)c4ccco4)CC3)cc2)c1	11	16	-10	18	56*
Cc1ccc(S(=O)(=O)N2[C@@H](c3ccc(Cl)cc3)C(C(=O)O)=CC[C@H]2c2cccc(Cl)c2)cc1	0	1	-5	1	-9
C[C@@H](C(=O)NC1CCCCC1)N1C(=O)N2CCc3c([nH]c4ccccc34)[C@@]2(C)C1=O	-1	1	0	-1	9
N#Cc1ccc(-c2ccc(OCC(O)Cn3nnc4ccccc43)cc2)cc1 (stereo not drawn)	10	13	-19	11	56*
CCN(CC)S(=O)(=O)c1ccc2nc(NC(=O)c3ccco3)sc2c1	1	7	-7	2	10
COc1ccc(OC(C)C(=O)Nc2ccc([N+](=O)[O-])cc2)cc1 (stereo not drawn)	6	17	-15	3	14
COc1ccc(C)c2sc(N(CCCN(C)C)C(=O)c3ccc(S(=O)(=O)N4CCc5ccccc5C4)cc3)nc12	4	48*	-12	16	41
Cc1nnc2ccc(-c3ccc(NS(=O)(=O)c4ccc(Cl)s4)cc3)nn12	3	7	-8	0	-6
COc1cc(OC)nc(Nc2nc(C(N)Cc3ccc(C(F)(F)F)cc3)cs2)n1 (stereo not drawn)	.	53*	.	.	34
COc1ccc(/C=C2\C(=O)NC(=S)N2C(=O)c2ccc(F)cc2)cc1	22*	29	-9	20*	31
COc1ccc2nc(-c3ccccc3)cc(C(=O)OCC(=O)N3CCCCC3)c2c1	0	3	-2	-1	56*
CCC(C)Sc1cc(-c2nc3ccc(Cl)cn3c2NC2CCCCC2)ccc1OC (stereo not drawn)	0	14	-8	0	-14
COc1cc(Cn2c3ccc(NC(=O)CC(C)C(F)(F)F)cc3c(=O)n2C)ccc1F (stereo not drawn)	.	4	.	.	7
Cc1nc2c(OCc3ccc(C#N)cc3)cccn2c1N(C)C(=O)CCC1CCCC1	.	9	.	.	39
CCCCNc1c(-c2ccc(-c3ccc(OC)cc3)c(OC)c2)nc2ccccn12	0	7	-9	-2	72*
Cc1ccc(NC(=O)COc2ccccc2)cc1S(=O)(=O)N1CCCCCC1	0	4	-8	-1	37
CC(=O)Nc1cc(-c2ccccc2N(C)C)cn2c(-c3ccccc3)cnc12	.	19	.	.	40
COc1ccccc1/C=N/NC(=O)c1cccc(NC(=O)c2ccccc2Cl)c1	1	10	-4	-1	49*
NS(=O)(=O)c1ccc(CNC(=O)CSc2nc3ccc(Cl)cc3[nH]2)cc1	0	-1	-2	-1	6
O=C1NC(c2ccccc2)C(C(=O)c2cccs2)C(O)(C(F)(F)F)N1 (stereo not drawn)	0	2	-6	0	10
CC1=NN(c2ccccc2)C(=O)/C1=C/C=C/c1ccccc1	0	-2	-5	-2	18
CSC1=NC2(CC(c3ccccc3)Oc3cc(O)ccc32)CC(C)(C)N1 (stereo not drawn)	42*	30	-21	21*	7
